Five compounds from ChEMBL document CHEMBL1123260 (J Med Chem, 1986) can be followed below.

One may read the IC50 as the point on the concentration scale where inhibition reaches its midpoint. Low values mean inhibition by little substance, high ones a need for much substance. By ED50 is commonly meant the midpoint of the dose-response relation. High values mean weaker potency, low ones greater potency.

Several values for one entry are separate records, joined by “and”; a condition that tells them apart may be missing. Identical values can stand only once.

The subject of assay [1] is Canis familiaris. The assay is described as follows: (§1) Percent change in total peripheral resistance (TPR) before beta-blockade in anesthetized dogs at 0.01 mg/kg. It counts as functional, Canis lupus familiaris. Summed up:
(§2)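 Anesthetized dogs: 30 min control recording before dosing. Drug dissolved in 0.9% saline or dilute HCl or NaOH (0.1 or 1.0 N), then made to volume with saline. Given iv (0.1 mL/kg over 1 min), cumulative doses at half-log intervals, 10–30 min between doses to reach steady state. One compound per animal. Inotropy taken as change in LV dP/dtmax from preceding baseline. Values are mean ± SEM or the mean of two experiments.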

In assay [2] the test system is Canis familiaris. Description: Percent change in myocardial contractility (LV dp/dt) before beta-blockade in anesthetized dogs at 0.11 mg/kg. It counts as functional, Canis lupus familiaris, Myocardium. In outline: as §2
In assay [3] the test system is Canis familiaris. Description: (§3) Percent change in heart rate (HR) before beta-blockade in anesthetized dogs at 0.01 mg/kg. The format is functional, Canis lupus familiaris. In outline:
as §2

Assay [4] concerns Canis familiaris. The assay is described as follows: (§4) Percent change in forelimb vascular resistance (FVR) after beta-blockade in anesthetized dogs 0.03 mg/kg. The format is functional, Canis lupus familiaris. In outline:
(§5)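 Anesthetized dogs given β-adrenoceptor blockade (nadolol, 1 mg/kg iv) before the test agent. Drug dissolved in saline or dilute HCl/NaOH and given iv as cumulative 1-min doses, 10–30 min apart. Forelimb vascular resistance recorded as percent change from control. Values are mean ± SEM (n = 4-5) or the mean of two determinations, with significance set at p < 0.05.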

The test system of assay [5] is Canis familiaris. Description: (§6) Percent change in mean arterial blood pressure (MABP) before beta-blockade in anesthetized dogs at 0.01 mg/kg. The format is functional, Canis lupus familiaris. Summed up: as §2
Assay [6] relates to Canis familiaris. Description: (§7) Percent change in myocardial contractility (LV dp/dt) before beta-blockade in anesthetized dogs at 0.01 mg/kg. It counts as functional, Canis lupus familiaris, Myocardium. Summed up: as §2
The test system of assay [7] is Canis familiaris. The assay is described as follows: (§8) Percent change in heart rate (HR) before beta-blockade in anesthetized dogs at 0.11 mg/kg. It counts as functional, Canis lupus familiaris. In outline: as §2
For assay [8], the system named is Canis familiaris. Description: Percent change in forelimb vascular resistance (FVR) after beta-blockade in anesthetized dogs 0.01 mg/kg. The format is functional, Canis lupus familiaris. Summed up:
as §5

The subject of assay [9] is Canis familiaris. The assay is described as §8. It counts as functional, Canis lupus familiaris. Summed up: as §2
The source holds these as a separate data set.

In assay [10] the test system is Canis familiaris. The assay is described as §7. It counts as functional, Canis lupus familiaris, Myocardium. In outline:
as §2
This is another data set of the same source.

Assay [11] has as its system Canis familiaris. Description: Percent change in forelimb vascular resistance (FVR)in anesthetized dogs after beta-blockade at 0.01 mg/kg. It counts as functional, Canis lupus familiaris. In outline: as §5
Assay [12] relates to Canis familiaris. The assay is described as follows: (§9) Percent change in total peripheral resistance (TPR) before beta-blockade in anesthetized dogs at 0.03 mg/kg. The format is functional, Canis lupus familiaris. In outline: as §2
For assay [13], the system named is Canis familiaris. Description: (§10) Percent change in heart rate (HR) before beta-blockade in anesthetized dogs at 0.03 mg/kg. The format is functional, Canis lupus familiaris. In outline: as §2
Assay [14] has as its system Canis familiaris. Described as §6. It counts as functional, Canis lupus familiaris. Summed up: as §2
The source holds these as a separate data set.

For assay [15], the system named is Canis familiaris. Description: (§11) Percent change in forelimb vascular resistance (FVR) after beta-blockade in anesthetized dogs 0.11 mg/kg. The format is functional, Canis lupus familiaris. Summed up:
as §5

Assay [16] relates to Canis familiaris. Description: (§12) Percent change in mean arterial blood pressure (MABP) before beta-blockade in anesthetized dogs at 0.03 mg/kg. The format is functional, Canis lupus familiaris. In outline: as §2
In assay [17] the test system is Canis familiaris. The description is as §3. The format is functional, Canis lupus familiaris. Summed up:
as §2
The source holds these as a separate data set.

Another assay addresses Phosphodiesterase 3 (Homo sapiens, UniProt Q14432+Q13370). The assay is described as follows: Inhibition of cardiac PDE 3 (phosphodiesterase III). The format is protein assay, Canis lupus familiaris.
In assay [18] the test system is Canis familiaris. Described as §12. It counts as functional, Canis lupus familiaris. Summed up:
as §2
This is another data set of the same source.

In assay [19] the test system is Canis familiaris. Description: Percent change in total peripheral resistance (TPR) before beta-blockade in anaesthetized dogs at 0.11 mg/kg. The format is functional, Canis lupus familiaris. Summed up:
as §2

The subject of assay [20] is Canis familiaris. The description is as §4. It counts as functional, Canis lupus familiaris. Summed up: as §5
The source holds these as a separate data set.

In assay [21] the test system is Canis familiaris. Description: (§13) Percent change in mean arterial blood pressure (MABP) before beta-blockade in anesthetized dogs at 0.11 mg/kg. The format is functional, Canis lupus familiaris. In outline: as §2
Assay [22] concerns Canis familiaris. Described as §11. It counts as functional, Canis lupus familiaris. In outline: as §5
This is another data set of the same source.

For assay [23], the system named is Canis familiaris. The description is as §13. It counts as functional, Canis lupus familiaris. Summed up: as §2
The source holds these as a separate data set.

For assay [24], the system named is Canis familiaris. The assay is described as follows: Positive inotropic effects in anesthetized dogs. It counts as functional. To be noted: Canis lupus familiaris. Summed up: as §2
Assay [25] relates to Canis familiaris. Description: Percent change in total peripheral resistance (TPR) before beta-blockade in anesthetized dogs at 0.11 mg/kg. The format is functional, Canis lupus familiaris. In outline: as §2
Assay [26] has as its system Canis familiaris. Described as §9. It counts as functional, Canis lupus familiaris. Summed up:
as §2
The source holds these as a separate data set.

Assay [27] relates to Canis familiaris. The assay is described as §1. It counts as functional, Canis lupus familiaris. In outline:
as §2
The source holds these as a separate data set.

Assay [28] deals with Canis familiaris. The assay is described as §10. It counts as functional, Canis lupus familiaris. Summed up:
as §2
This is another data set of the same source.

The test system of assay [29] is Canis familiaris. The assay is described as follows: Percent change in myocardial contractility (LV dp/dt) before beta-blockade in anesthetized dogs at 0.03 mg/kg. It counts as functional, Canis lupus familiaris, Myocardium. In outline:
as §2

The test system of assay [30] is Canis familiaris. The assay is described as follows: Effective dose in anesthetized dogs. It counts as functional. To be noted: Canis lupus familiaris. Summed up: as §2
In assay [31] the test system is Canis familiaris. Description: Cardiovascular effects in anesthetized dogs. The format is functional. The following applies: Canis lupus familiaris. Summed up: as §2

Take `O=C1CC2Cc3cc(-n4ccnc4)ccc3C2=NN1` (stereo not drawn): the “Change in TPR” value was -12% in the assay on Canis familiaris [1]; -23% in the assay with Canis familiaris [12]; -33.5% with Canis familiaris [19]; -39% in the assay with Canis familiaris [25]; -22.5% in the assay with Canis familiaris [26]; -8.5% in the assay on Canis familiaris [27]. In addition, the “Change in LV dp/dt” value is 106% and 57% in the assay with Canis familiaris [2]; 18% with Canis familiaris [6]; 11% in the assay on Canis familiaris [10]. Moreover, the “Change in heart rate” value came out at 3% in the assay on Canis familiaris [3]; 12% with Canis familiaris [7]; 5% with Canis familiaris [9]; 2% in the assay on Canis familiaris [13]; 0% in the assay on Canis familiaris [17]; 4% with Canis familiaris [28]. The “Change in FVR” value was -1.5% in the assay with Canis familiaris [4]; -7.5% with Canis familiaris [8]; -1.5% with Canis familiaris [11]; -31% in the assay with Canis familiaris [15]; -22.5% in the assay on Canis familiaris [20]; -34.5% with Canis familiaris [22]. Besides, the “Change in MABP” value in the assay with Canis familiaris [5] is -2%; in the assay with Canis familiaris [14], 0%; with Canis familiaris [16], -3%; with Canis familiaris [18], -7%; in the assay on Canis familiaris [21] it was -18%; with Canis familiaris [23], -18%. The compound further returned an IC50 against Phosphodiesterase 3 of 1800 nM. Also, the ED50 with Canis familiaris [24] worked out at 0.023 mg/kg.
Turning to `CC1CC(O)=NN=C1c1ccc(-n2ccnc2)cc1` (stereo not drawn) [CI-930], the “Change in heart rate” value amounted to 7% in the assay on Canis familiaris [13] and 11% with Canis familiaris [28]. For the same compound, the “Change in LV dp/dt” value in the assay with Canis familiaris [29] was 76% and 47%. For the same compound, the “Change in MABP” value is -5% with Canis familiaris [16] and -7.5% with Canis familiaris [18]. In the assay with Canis familiaris [24], this compound yielded an ED50 of 0.013 mg/kg.
Consider `CN1N=C2c3ccc(-n4ccnc4)cc3CC2CC1=O` (stereo not drawn), for which, in the assay with Canis familiaris [30], the ED50 was found to be 1 mg/kg.
Regarding `CCC(=O)Nc1ccc2c(c1)CC1CC(=O)NN=C21` (stereo not drawn), in the assay with Canis familiaris [31], it took a dose of 0.0104 mg/kg to reach the 50% effect level (ED50).
On Phosphodiesterase 3, `Oc1cc2c(nn1)-c1ccc(-n3ccnc3)cc1C2` had a concentration for half-maximal inhibition (IC50) of 1600 nM. In other words, the single-digit micromolar range.
